Measured values from ChEMBL document CHEMBL2346608, “New annelated thieno[2,3-e][1,2,3]triazolo[1,5-a]pyrimidines, with potent anticancer activity, designed through VLAK protocol” (2013).

Tests used:
Type in all cases: functional
[1] = tested on: A498; assay: Antiproliferative activity against human A498 cells after 48 hrs by sulforhodamine B assay; settings: A498, 48 h
How it was run: (§1)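 Cells grown in RPMI 1640 with 5% FBS and 2 mM L-glutamine, plated at 5000–40,000 cells/well and preincubated 24 h at 37 °C, 5% CO2. Five drug concentrations (10-fold or ½-log dilutions from DMSO stocks) applied for 48 h. TCA-fixed (final 10% adherent, 16% suspension), SRB-stained, A515 read. Growth versus time-zero and control wells gave GI50, TGI, LC50.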

[2] = tested on: LOX IMVI; assay: Antiproliferative activity against human LOXIMVI cells after 48 hrs by sulforhodamine B assay; how it was run: as §1
[3] = tested on: SF-268; assay: Antiproliferative activity against human SF268 cells after 48 hrs by sulforhodamine B assay; settings: SF-268, 48 h; how it was run: as §1
[4] = tested on: M14; assay: Antiproliferative activity against human M14 cells after 48 hrs by sulforhodamine B assay; settings: M14, 48 h; how it was run: as §1
[5] = tested on: KM12; assay: Antiproliferative activity against human KM12 cells after 48 hrs by sulforhodamine B assay; settings: KM12, 48 h; how it was run: as §1
[6] = tested on: TK-10; assay: Antiproliferative activity against human TK10 cells after 48 hrs by sulforhodamine B assay; settings: TK-10, 48 h
How it was run: (§2)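 Cells in RPMI 1640 with 5% FBS and 2 mM L-glutamine were seeded at 5000–40,000/well according to doubling time and preincubated 24 h at 37 °C in 5% CO2. Time-zero plates were TCA-fixed when drug was added. Five 10-fold or ½-log dilutions from DMSO stocks were added for 48 h. After SRB staining, A515 was read and GI50 derived from [(Ti−Tz)/(C−Tz)]×100 = 50.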

[7] = tested on: NCI-H23; assay: Antiproliferative activity against human NCI-H23 cells after 48 hrs by sulforhodamine B assay; settings: NCI-H23, 48 h; how it was run: as §1
[8] = tested on: SNB-19; assay: Antiproliferative activity against human SNB19 cells after 48 hrs by sulforhodamine B assay; settings: SNB-19, 48 h; how it was run: as §1
[9] = tested on: HOP-62; assay: Antiproliferative activity against human HOP62 cells after 48 hrs by sulforhodamine B assay; settings: HOP-62, 48 h; how it was run: as §1
[10] = tested on: UACC-257; assay: Antiproliferative activity against human UACC257 cells after 48 hrs by sulforhodamine B assay; settings: UACC-257, 48 h; how it was run: as §2
[11] = tested on: OVCAR-4; assay: Antiproliferative activity against human OVCAR4 cells after 48 hrs by sulforhodamine B assay; settings: OVCAR-4, 48 h; how it was run: as §1
[12] = Antiproliferative activity against human EKVX cells after 48 hrs by sulforhodamine B assay; how it was run: as §1
[13] = tested on: MDA-MB-468; assay: Antiproliferative activity against human MDA-MB-468 cells after 48 hrs by sulforhodamine B assay; settings: MDA-MB-468, 48 h; how it was run: as §1
[14] = tested on: U-251; assay: Antiproliferative activity against human U251 cells after 48 hrs by sulforhodamine B assay; settings: U-251, 48 h; how it was run: as §2
[15] = tested on: OVCAR-8; assay: Antiproliferative activity against human OVCAR8 cells after 48 hrs by sulforhodamine B assay; settings: OVCAR-8, 48 h; how it was run: as §1
[16] = tested on: HL-60; assay: Antiproliferative activity against human HL60 (TB) cells after 48 hrs by sulforhodamine B assay; settings: HL-60, 48 h
How it was run: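 NCI 60-cell panel protocol: cells in RPMI 1640 with 5% FBS and 2 mM L-glutamine, plated 24 h at 37 °C/5% CO2 before dosing. Compounds dissolved in DMSO and tested at five concentrations (10-fold or ½ log serial dilutions) for 48 h. Suspension cells fixed with 80% TCA (final 16%), SRB stained, absorbance at 515 nm. GI50 derived from time-zero-corrected growth.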

[17] = tested on: K562; assay: Antiproliferative activity against human K562 cells after 48 hrs by sulforhodamine B assay; settings: K562, 48 h; how it was run: as §1
[18] = tested on: SN12C; assay: Antiproliferative activity against human SN12C cells after 48 hrs by sulforhodamine B assay; how it was run: as §1
[19] = tested on: MCF7; assay: Antiproliferative activity against human MCF7 cells after 48 hrs by sulforhodamine B assay; settings: MCF7, 48 h; how it was run: as §1
[20] = tested on: PC-3; assay: Antiproliferative activity against human PC3 cells after 48 hrs by sulforhodamine B assay; settings: PC-3, 48 h; how it was run: as §1
[21] = Antiproliferative activity against human Hs 578T cells after 48 hrs by sulforhodamine B assay; how it was run: as §1
[22] = tested on: SF-539; assay: Antiproliferative activity against human SF539 cells after 48 hrs by sulforhodamine B assay; settings: SF-539, 48 h; how it was run: as §1
[23] = tested on: OVCAR-3; assay: Antiproliferative activity against human OVCAR3 cells after 48 hrs by sulforhodamine B assay; settings: OVCAR-3, 48 h; how it was run: as §1
[24] = tested on: NCI-H226; assay: Antiproliferative activity against human NCI-H226 cells after 48 hrs by sulforhodamine B assay; settings: NCI-H226, 48 h; how it was run: as §1
[25] = tested on: ACHN; assay: Antiproliferative activity against human ACHN cells after 48 hrs by sulforhodamine B assay; how it was run: as §1
[26] = tested on: CAKI-1; assay: Antiproliferative activity against human CAKI-1 cells after 48 hrs by sulforhodamine B assay; settings: CAKI-1, 48 h; how it was run: as §1
[27] = tested on: NCI-H460; assay: Antiproliferative activity against human NCI-H460 cells after 48 hrs by sulforhodamine B assay; settings: NCI-H460, 48 h; how it was run: as §1
[28] = tested on: NCI-H522; assay: Antiproliferative activity against human NCI-H522 cells after 48 hrs by sulforhodamine B assay; settings: NCI-H522, 48 h; how it was run: as §1
[29] = read-out: pLC50 (the source's name) (converted)

O=C(CCCn1c(=O)c2sc3ncccc3c2n2nnc(-c3ccccc3)c12)NCCc1c[nH]cn1
GI50 [1]: 6.76 µM | LC50 [1]: 53.7 µM | TGI ([1]; read-out: pTGI (converted)): 22.4 µM | GI50 [2]: 12.3 µM | CC50 [2, 29]: 57.5 µM | TGI ([2]; read-out: pTGI (converted)): 26.3 µM | GI50 [3]: 11.7 µM | LC50 [3]: 72.4 µM | TGI ([3]; read-out: pTGI (converted)): 28.8 µM | GI50 [4]: 3.47 µM | LC50 [4]: 50.1 µM | TGI ([4]; read-out: pTGI (converted)): 19.5 µM | GI50 [5]: 1.91 µM | LC50 [5]: 83.2 µM | TGI ([5]; read-out: pTGI (converted)): 24 µM | GI50 [6]: 13.5 µM | LC50 [6]: 57.5 µM | TGI ([6]; read-out: pTGI (converted)): 28.2 µM | GI50 [7]: 14.5 µM | LC50 [7]: 70.8 µM | TGI ([7]; read-out: pTGI (converted)): 32.4 µM | GI50 [8]: 10.7 µM | LC50 [8]: > 100 µM | TGI ([8]; read-out: pTGI (converted)): 33.9 µM | GI50 [9]: 16.6 µM | LC50 [9]: 61.7 µM | TGI ([9]; read-out: pTGI (converted)): 31.6 µM | GI50 [10]: 18.2 µM | LC50 [10]: 69.2 µM | TGI ([10]; read-out: pTGI (converted)): 35.5 µM | GI50 [11]: 15.5 µM | LC50 (concentration killing 50% of cells) [11]: 67.6 µM | TGI ([11]; read-out: pTGI (converted)): 32.4 µM | GI50 [12]: 15.1 µM | LC50 [12]: > 100 µM | TGI ([12]; read-out: pTGI (converted)): 44.7 µM | GI50 [13]: 8.13 µM | LC50 [13]: 79.4 µM | TGI ([13]; read-out: pTGI (converted)): 27.5 µM | GI50 [14]: 1.29 µM | LC50 [14]: 45.7 µM | TGI ([14]; read-out: pTGI (converted)): 14.8 µM | GI50 [15]: 0.0955 µM | LC50 [15]: 67.6 µM | TGI ([15]; read-out: pTGI (converted)): 17.4 µM | GI50 [16]: 1.41 µM | CC50 [16, 29]: 50.1 µM | TGI ([16]; read-out: pTGI (converted)): 4.79 µM | GI50 [17]: 0.309 µM | LC50 (concentration killing 50% of cells) [17]: > 100 µM | TGI ([17]; read-out: pTGI (converted)): 15.5 µM | GI50 [18]: 0.331 µM | LC50 [18]: 41.7 µM | TGI ([18]; read-out: pTGI (converted)): 13.5 µM | GI50 [19]: 17.8 µM | LC50 [19]: > 100 µM | TGI ([19]; read-out: pTGI (converted)): > 100 µM | GI50 [20]: 11 µM | LC50 [20]: > 100 µM | TGI ([20]; read-out: pTGI (converted)): > 100 µM | GI50 [21]: 11.2 µM | LC50 [21]: 87.1 µM | TGI ([21]; read-out: pTGI (converted)): 31.6 µM | GI50 [22]: 0.316 µM | LC50 [22]: 53.7 µM | TGI ([22]; read-out: pTGI (converted)): 14.8 µM | GI50 [23]: 11 µM | LC50 [23]: 50.1 µM | TGI ([23]; read-out: pTGI (converted)): 23.4 µM | GI50 [24]: 11.7 µM | LC50 [24]: 74.1 µM | TGI ([24]; read-out: pTGI (converted)): 29.5 µM | GI50 [25]: 15.5 µM | LC50 (50% lethal concentration) [25]: 63.1 µM | TGI ([25]; read-out: pTGI (converted)): 30.9 µM | GI50 [26]: 2.88 µM | CC50 [26, 29]: 72.4 µM | TGI ([26]; read-out: pTGI (converted)): 14.5 µM | GI50 [27]: 3.63 µM | LC50 [27]: 42.7 µM | TGI ([27]; read-out: pTGI (converted)): 13.2 µM | GI50 [28]: 2.95 µM | LC50 [28]: 60.3 µM | TGI ([28]; read-out: pTGI (converted)): 22.9 µM
